Here are results for nine compounds from ChEMBL document CHEMBL3745671, “Discovery of N-[5-(6-Chloro-3-cyano-1-methyl-1H-indol-2-yl)-pyridin-3-ylmethyl]-ethanesulfonamide, a Cortisol-Sparing CYP11B2 Inhibitor that Lowers Aldosterone in Human Subjects” (J Med Chem, 2015).

Converted amounts (≈) assume the structure as drawn.

Data set [1] concerns the target T1, Cytochrome P450 11B2, mitochondrial (Homo sapiens, UniProt P19099).
T1 sequence (P19099 whole entry): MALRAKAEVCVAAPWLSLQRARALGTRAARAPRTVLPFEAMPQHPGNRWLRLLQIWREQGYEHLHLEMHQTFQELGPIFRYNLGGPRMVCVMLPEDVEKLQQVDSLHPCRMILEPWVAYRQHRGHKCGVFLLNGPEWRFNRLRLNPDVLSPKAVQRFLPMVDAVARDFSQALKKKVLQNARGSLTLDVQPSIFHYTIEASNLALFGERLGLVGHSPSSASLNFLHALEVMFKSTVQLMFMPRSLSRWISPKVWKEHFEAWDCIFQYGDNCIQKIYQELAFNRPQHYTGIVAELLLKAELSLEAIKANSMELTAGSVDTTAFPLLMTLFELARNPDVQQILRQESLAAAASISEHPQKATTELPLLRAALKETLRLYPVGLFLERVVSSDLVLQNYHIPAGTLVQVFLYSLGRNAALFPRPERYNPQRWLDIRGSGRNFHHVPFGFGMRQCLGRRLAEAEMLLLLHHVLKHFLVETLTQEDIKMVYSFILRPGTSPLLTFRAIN
Description: Inhibition of CYP11B2 in human […] cells assessed as decrease in […] aldosterone secretion after 24 hrs by RIA. Type of data set: cell-based.

The species entered for a further data set is Homo sapiens. As to the kind of experiment: Selectivity ratio of IC50 for human recombinant CYP11B1 to IC50 for human recombinant CYP11B2.
Data set [2] deals with T1, Cytochrome P450 11B2, mitochondrial. As to the kind of experiment: Inhibition of human recombinant CYP11B2 using 11-deoxycorticosterone as substrate after 2 hrs by scintillation proximity assay.
In another data set the target is T2, CYP19 (aromatase) (Homo sapiens, UniProt P11511).
T2 sequence (P11511 whole entry): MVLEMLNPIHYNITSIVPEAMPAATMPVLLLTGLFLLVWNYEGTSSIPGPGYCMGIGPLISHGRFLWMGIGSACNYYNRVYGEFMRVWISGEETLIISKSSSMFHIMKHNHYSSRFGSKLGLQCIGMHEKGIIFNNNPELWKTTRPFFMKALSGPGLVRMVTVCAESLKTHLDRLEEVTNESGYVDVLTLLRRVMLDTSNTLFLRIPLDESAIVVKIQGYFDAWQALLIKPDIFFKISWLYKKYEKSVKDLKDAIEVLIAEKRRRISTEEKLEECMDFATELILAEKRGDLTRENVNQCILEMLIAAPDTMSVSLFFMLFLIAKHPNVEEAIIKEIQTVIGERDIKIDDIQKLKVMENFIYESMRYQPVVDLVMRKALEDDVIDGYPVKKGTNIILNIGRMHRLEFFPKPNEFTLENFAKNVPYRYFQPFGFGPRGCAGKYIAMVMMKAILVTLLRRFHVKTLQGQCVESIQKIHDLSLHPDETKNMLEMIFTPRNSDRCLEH
As to the kind of experiment: Inhibition of human CYP19 at 10 uM preincubated for 10 mins with NADPH followed by protein addition measured after 90 mins by fluorometric analysis.

Data set [3] has as its target T3, Cytochrome P450 11B2, mitochondrial (Rattus norvegicus, UniProt P30099).
T3 sequence (P30099 whole entry): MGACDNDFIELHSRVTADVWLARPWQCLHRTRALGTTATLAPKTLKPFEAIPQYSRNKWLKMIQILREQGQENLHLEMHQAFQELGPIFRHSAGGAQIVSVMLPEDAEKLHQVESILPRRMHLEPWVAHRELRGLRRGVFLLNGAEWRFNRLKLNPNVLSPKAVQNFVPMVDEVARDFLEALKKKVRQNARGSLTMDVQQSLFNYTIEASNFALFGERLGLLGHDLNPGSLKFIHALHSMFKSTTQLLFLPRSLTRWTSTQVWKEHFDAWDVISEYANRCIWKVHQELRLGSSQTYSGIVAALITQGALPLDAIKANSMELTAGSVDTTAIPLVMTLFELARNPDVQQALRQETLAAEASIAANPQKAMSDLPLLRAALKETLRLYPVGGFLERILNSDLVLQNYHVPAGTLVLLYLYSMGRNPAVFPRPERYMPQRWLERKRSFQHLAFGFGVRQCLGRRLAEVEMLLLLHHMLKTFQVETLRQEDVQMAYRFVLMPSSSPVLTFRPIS
Description: Inhibition of recombinant rat CYP11B2 using 11-deoxycorticosterone as substrate after 2 hrs by scintillation proximity assay.

The species named for the next data set is Macaca fascicularis. As to the kind of experiment: Selectivity ratio of IC50 for cynomolgus monkey CYP11B1 to IC50 for cynomolgus monkey CYP11B2. The essentials:
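Adrenal homogenates from cynomolgus monkey (Macaca fascicularis) served as the enzyme source, with 11-DOC as substrate. CYP11B2 activity was read as aldosterone production and CYP11B1 activity as cortisol production. The value is the CYP11B1 IC50 divided by the CYP11B2 IC50.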

The nature of data set [4]: Equilibrium solubility of the compound in buffer at pH 6.8. The data set is classed as physicochemical. The gist of the method:
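Equilibrium solubility measured in buffer at pH 6.8.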

A short description of data set [5]: Oral bioavailability in continuous angiotensin 2 infusion Sprague-Dawley rat model at 3 mg/kg. The data set is classed as ADME, organism-based. To be noted: in vivo. The gist of the method:
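Male Sprague Dawley rats, 200–300 g. IV: 0.3 mg/1 mL/kg (free base) slow injection via jugular vein, n=2. Oral gavage at 1 mg/5 mL/kg or 3 mg/5 mL/kg in solution, n=3. Jugular catheter blood at 5 min (iv only), 0.25–8 h into EDTA; plasma after protein precipitation with acetonitrile containing internal standard, HPLC-MS; noncompartmental parameters.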

Data set [6] can be described thus: Half life in rat liver microsomes after 30 mins by LC/MS/MS analysis. Type of data set: ADME.
Data set [7] can be described thus: Inhibition of CYP11B2 in cynomolgus monkey adrenal homogenates assessed as inhibition of aldosterone secretion. The data set is classed as tissue-based, Macaca fascicularis. The gist of the method:
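Cynomolgus monkey adrenal homogenates, with 11-DOC as substrate; aldosterone secretion inhibition determined as IC50.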

Data set [8] can be described thus: AUC (0 to 24 hrs) in Sprague-Dawley rat at 1 mg/kg, po. To be noted: in vivo.
The nature of data set [9]: Half life in continuous angiotensin 2 infusion Sprague-Dawley rat model at 3 mg/kg, po and 1 mg/kg, iv. The data set is classed as ADME, organism-based. The following applies: in vivo.
Data set [10] is described as follows: Clearance in continuous angiotensin-2 infusion Sprague-Dawley rat model at 3 mg/kg, po and 1 mg/kg, iv. The data set is classed as ADME, organism-based. The following applies: in vivo.
A short description of data set [11]: Half life in human liver microsomes after 30 mins by LC/MS/MS analysis. The data set is classed as ADME.
Data set [12] addresses T4, Amine oxidase [flavin-containing] A (Homo sapiens, UniProt P21397).
T4 sequence (P21397 whole entry): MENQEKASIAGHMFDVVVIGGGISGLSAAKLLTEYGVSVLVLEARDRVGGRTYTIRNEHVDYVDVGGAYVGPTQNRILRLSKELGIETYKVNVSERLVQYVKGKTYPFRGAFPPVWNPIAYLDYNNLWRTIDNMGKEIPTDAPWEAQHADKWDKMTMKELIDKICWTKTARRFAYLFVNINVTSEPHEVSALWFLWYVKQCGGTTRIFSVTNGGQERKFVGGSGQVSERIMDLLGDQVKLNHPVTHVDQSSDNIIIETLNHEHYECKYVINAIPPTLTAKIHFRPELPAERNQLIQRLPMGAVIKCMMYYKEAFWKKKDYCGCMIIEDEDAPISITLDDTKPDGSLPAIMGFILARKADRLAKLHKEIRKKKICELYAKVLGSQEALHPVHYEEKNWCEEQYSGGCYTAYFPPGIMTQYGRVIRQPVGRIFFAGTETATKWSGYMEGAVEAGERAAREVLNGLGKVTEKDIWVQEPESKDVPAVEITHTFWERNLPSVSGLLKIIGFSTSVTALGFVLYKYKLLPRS
As to the kind of experiment: Inhibition of MAO-A (unknown origin).

With `CCS(=O)(=O)NCc1cncc(-c2cc3cnc(Cl)cc3n2C)c1`, the IC50 in [1] turned out to be 169 nM; in data set [2] it was 22 nM. Besides, the Ratio IC50 in the data set filed under Homo sapiens came to 21.

Consider `Cc1c(-c2cccnc2)[nH]c2ccccc12`, for which the figures for the IC50 in data set [1], in data set [3] and in data set [2] were 21 nM, 3900 nM and 3 nM, respectively. This compound showed an inhibition at 1.5 h, 10 µM against CYP19 (aromatase) of 94%. Besides, in the data set filed under Homo sapiens, the Ratio IC50 was 27.

Regarding `CCS(=O)(=O)NCc1cncc(-c2cc3ccc(Cl)nc3n2C)c1`, the IC50 was 7 nM in data set [1], 6 nM in data set [7] and 1.1 nM in data set [2]. The Ratio IC50 is 99 in the data set filed under Macaca fascicularis and 86 in the data set listed under Homo sapiens. The same compound displayed an inhibition at 1.5 h, 10 µM against CYP19 (aromatase) of 11%. In data set [4], this compound gave a thermodynamic solubility of 450 µM (≈ 164 µg/mL). The compound also displayed a bioavailability in data set [5] of 100%. The values for the half-life in data set [6], in data set [9] and in data set [11] were 40 min, 24 min and 21 min, respectively. In addition, in data set [8], the AUC(0-t) at 24 h came out at 0.75 µM·h. Besides, the clearance in data set [10] is 68 mL/min/kg.

On to `CCS(=O)(=O)Nc1cncc(-c2c(C#N)c3ccc(Cl)cc3n2C)c1`, for which the half-inhibitory concentration (IC50) in data set [1] was found to be 13 nM; in [3], 53100 nM; in data set [2], 11 nM. Further, the Ratio IC50 is 636 in the data set filed under Macaca fascicularis and 43 in the data set filed under Homo sapiens. The compound also came in with an inhibition at 1.5 h, 10 µM against CYP19 (aromatase) of 15%. Also, the half-life was 176 min in [6] and more than 400 min in data set [11]. For the same compound, in data set [12] (human), the “inhibition (INH)” value was “Not Active”.

For the compound `Cc1c(-c2cccnc2)n(C)c2ccccc12`, the IC50 in [1] is 9 nM; in [2] it was 1.4 nM. In addition, the inhibition at 1.5 h, 10 µM on CYP19 (aromatase) was 91%. Further, the Ratio IC50 in the data set filed under Homo sapiens is 38. The half-life stood at 5 min in data set [6] and 12 min in data set [11].

Take `Cn1c(-c2cccnc2)c(C#N)c2ccc(Cl)cc21`: the concentration for half-maximal inhibition (IC50) in [1] was 4 nM; in data set [3], 8000 nM; in data set [2], 2.5 nM; in [12], 210 nM. For the same compound, the inhibition at 1.5 h, 10 µM on CYP19 (aromatase) was 47%. Besides, the Ratio IC50 in the data set listed under Homo sapiens amounted to 43. Further, the half-life stood at 47 min in [6] and 259 min in data set [11].

For the compound `CN(C)S(=O)(=O)Oc1cncc(-c2c(C#N)c3ccccc3n2C)c1`, the IC50 in data set [1] was 39 nM; in data set [3], 2000 nM; in [2] it was 2 nM; in data set [12], more than 10000 nM. The compound also gave an inhibition at 1.5 h, 10 µM against CYP19 (aromatase) of 27%. Moreover, in the data set filed under Homo sapiens, the Ratio IC50 turned out to be 103. The half-life in data set [6] stood at 1 min; in [11], 3 min.

For the compound `Cn1c(-c2cccnc2)c(C#N)c2ccccc21`, the IC50 in data set [1] was found to be 90 nM; in data set [3], 10900 nM; in data set [7] it was 9 nM; in data set [2], 11 nM. Also, the values for the Ratio IC50 in the data set filed under Macaca fascicularis and in the data set filed under Homo sapiens were 396 and 56, respectively. Further, the inhibition at 1.5 h, 10 µM at CYP19 (aromatase) stood at 58%. The half-life in data set [6] is 30 min; in data set [11], 10 min.

Consider `CCS(=O)(=O)Nc1cncc(-c2c(C#N)c3ccccc3n2C)c1`, for which the IC50 in data set [1] came out at 380 nM.
